Results published in paper PMC3790647 (Clinical cancer research : an official journal of the …, 2013).

Legend:
[1] = tested on: relapsed/refractory Hodgkin lymphoma; conditions: cited from earlier work
HDAC enzyme = assay: Cellular HDAC enzyme activity assay in patient blood cells; type: in vivo, human; conditions: plasma concentration, 2 hour post-dose on day 1, all dose levels, Hill model
How it was run: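 Whole citrate blood (1 ml) was incubated 2 h at 37°C with fluorogenic substrate Boc-K(Ac)-AMC, then erythrocytes were lysed and cells stored at −80°C. Developer reagent lysed cells and released fluorescence from the deacetylated substrate, read by fluorimetry. Untreated control was set as 100% activity and 10 μM trichostatin A as 100% inhibition. Sampling: C1D1 pre-dose, 2, 5, 8, 24 h; C1D5; C4D5.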

HeLa cells = conditions: ref Investigator’s Brochure, version 5, 2010; cited from earlier work
[2] = tested on: patients with advanced solid tumors; assay: Safety and tolerability, first-in-human dose escalation; type: in vivo; conditions: for Total number of AEs at each dose level: treatment-related clinical AEs
How it was run: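 Open-label 3+3 escalation: oral once-daily dosing on days 1–5 every 14 days at 100, 200, 400, 600 and 800 mg, with 3–6 patients per level and 4 cycles. Adverse events were graded by NCI-CTC-AE v3.0 from first dose to 30 days after last dose. DLTs were assessed over the first 14 days. Evaluable patients had five consecutive doses plus safety evaluations over nine days.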

[3] = first 4 treatment cycles, 68 cycles

## CN(C)Cc1ccc(S(=O)(=O)n2ccc(/C=C/C(=O)NO)c2)cc1 [resminostat]
[1]; 11 of 33 evaluable patients
  Objective response rate (Cheson criteria, independent central review, interim analysis): 33%
[1]; 18 of 33 patients
  Clinical benefit rate: 55%
HDAC enzyme
  Resminostat concentration at 50% of HDAC enzyme inhibition: 306 ng/mL
HeLa cells
  Induction of histone H3 hyperacetylation and endogenous p21waf1: dose-dependent induction
[2]; 100 mg (N=3), grade 1
  Dysgeusia, treatment-related, patients by maximum grade: 1
  Fatigue, treatment-related, patients by maximum grade: 1
[2]; 100 mg (N=3)
  Total number of AEs at each dose level: 2
[2]; 200 mg (N=3), grade 1
  Nausea, treatment-related, patients by maximum grade: 1
[2]; 200 mg (N=3), grade 2
  ALT increase, treatment-related, patients by maximum grade: 1
[2]; 200 mg (N=3)
  Total number of AEs at each dose level: 2
[2]; 400 mg (N=3), grade 1
  Arrhythmia, treatment-related, patients by maximum grade: 1
  Thrombocytopenia, treatment-related, patients by maximum grade: 1
[2]; 400 mg (N=3), grade 2
  Nausea, treatment-related, patients by maximum grade: 2
[2]; 400 mg (N=3)
  Total number of AEs at each dose level: 4
[2]; 600 mg (N=3), grade 1
  Anorexia, treatment-related, patients by maximum grade: 1
  Depression, treatment-related, patients by maximum grade: 1
  Diarrhea, treatment-related, patients by maximum grade: 1
  Dysgeusia, treatment-related, patients by maximum grade: 1
  Fatigue, treatment-related, patients by maximum grade: 1
  Nausea, treatment-related, patients by maximum grade: 3
  Vomiting, treatment-related, patients by maximum grade: 2
[2]; 600 mg (N=3), grade 2
  Anemia, treatment-related, patients by maximum grade: 1
  Fatigue, treatment-related, patients by maximum grade: 1
[2]; 800 mg (N=7), grade 1
  Anorexia, treatment-related, patients by maximum grade: 3
  Dysgeusia, treatment-related, patients by maximum grade: 1
  Electrocardiogram QT prolongation, treatment-related, patients by maximum grade: 1
  Epistaxis, treatment-related, patients by maximum grade: 1
  Fatigue, treatment-related, patients by maximum grade: 1
  Hypokalemia, treatment-related, patients by maximum grade: 1
  Nausea, treatment-related, patients by maximum grade: 4
  Vomiting, treatment-related, patients by maximum grade: 2
  Weight decrease, treatment-related, patients by maximum grade: 1
[2]; 800 mg (N=7), grade 2
  AST increase, treatment-related, patients by maximum grade: 1
  Anorexia, treatment-related, patients by maximum grade: 1
  Diarrhea, treatment-related, patients by maximum grade: 1
  Dysgeusia, treatment-related, patients by maximum grade: 1
  Fatigue, treatment-related, patients by maximum grade: 3
  Nausea, treatment-related, patients by maximum grade: 2
  Vomiting, treatment-related, patients by maximum grade: 2
  Weight decrease, treatment-related, patients by maximum grade: 1
[2]; 800 mg (N=7), grade 3
  ALT increase, treatment-related, patients by maximum grade: 1
  Fatigue, treatment-related, patients by maximum grade: 1
  Nausea, treatment-related, patients by maximum grade: 1
  Vomiting, treatment-related, patients by maximum grade: 1
[2]; 800 mg dose level, first cycle
  Evaluable patients sustaining a DLT: 1 of 6
[2]; 68 cycles
  AST abnormalities, share of all administered cycles: 21%
[2]; N=19
  Patients who omitted doses due to treatment-related AEs: 21%
  Patients who underwent dose reductions due to treatment-related AEs: 21%
[2]; Total (N=19), grade 1
  ALT increase, treatment-related, patients by maximum grade: 2
  AST increase, treatment-related, patients by maximum grade: 1
  Anemia, treatment-related, patients by maximum grade: 1
  Anorexia, treatment-related, patients by maximum grade: 4
  Arrhythmia, treatment-related, patients by maximum grade: 1
  Depression, treatment-related, patients by maximum grade: 1
  Diarrhea, treatment-related, patients by maximum grade: 1
  Dysgeusia, treatment-related, patients by maximum grade: 3
  Electrocardiogram QT prolongation, treatment-related, patients by maximum grade: 1
  Epistaxis, treatment-related, patients by maximum grade: 1
  Fatigue, treatment-related, patients by maximum grade: 3
  Hypokalemia, treatment-related, patients by maximum grade: 1
  Nausea, treatment-related, patients by maximum grade: 8
  Thrombocytopenia, treatment-related, patients by maximum grade: 1
  Vomiting, treatment-related, patients by maximum grade: 4
  Weight decrease, treatment-related, patients by maximum grade: 1
[2]; Total (N=19), grade 2
  Anorexia, treatment-related, patients by maximum grade: 1
  Diarrhea, treatment-related, patients by maximum grade: 1
  Dysgeusia, treatment-related, patients by maximum grade: 1
  Fatigue, treatment-related, patients by maximum grade: 4
  Nausea, treatment-related, patients by maximum grade: 4
  Vomiting, treatment-related, patients by maximum grade: 2
  Weight decrease, treatment-related, patients by maximum grade: 1
[2]; Total (N=19), grade 3
  Fatigue, treatment-related, patients by maximum grade: 1
  Nausea, treatment-related, patients by maximum grade: 1
  Vomiting, treatment-related, patients by maximum grade: 1
[2]; all dose levels
  Grade 4 treatment-related adverse events: No grade 4 treatment-related adverse event
  Treatment-related deaths: No treatment-related deaths
[2]; all grades, N=19
  Anemia regardless of causality, patients: 89%
  GGT elevation regardless of causality, patients: 80%
  Hypermagnesemia, patients: 26%
  Hypokalemia, patients: 58%
  Hyponatremia, patients: 58%
  Lymphopenia, patients: 89%
  Neutropenia, patients: 21%
[2]; all patients (N=19)
  Grade 1-2 dysgeusia, patients: 21%
  Patients with SAEs unrelated to treatment: 37%
  Patients with treatment-related SAE: 11%
  Treatment-related anorexia, irrespective of grade, patients: 26%
  Treatment-related fatigue, irrespective of grade, patients: 42%
  Treatment-related nausea, irrespective of grade, patients: 68%
  Treatment-related vomiting, irrespective of grade, patients: 37%
[2]; all patients (N=19), both patients in 800 mg cohort
  Number of treatment-related serious adverse events (SAE): 3
[2]; [3]
  Anorexia, irrespective of causality and grade, share of administered cycles: 31%
  Fatigue, irrespective of causality and grade, share of administered cycles: 40%
  Grade 3 fatigue, number of treatment cycles: 3 treatment cycles
  Nausea, irrespective of causality and grade, share of administered cycles: 60%
[2]; grade 1, N=19
  Hypokalemia, patients: 47%
  Hyponatremia, patients: 47%
[2]; grade 1-2, N=19
  Leukopenia, patients: 37%
  Thrombocytopenia, patients: 37%
[2]; grade 2, N=19
  Anemia regardless of causality, patients: 47%
  Lymphopenia, patients: 42%
[2]; grade 3, N=19
  Anemia regardless of causality, patients: 11%
  GGT elevation, patients: 11%
  Hypokalemia, patients: 11%
  Hyponatremia, patients: 11%
  Lymphopenia, patients: 21%
[2]; once-daily days 1-5 every 14 days, up to 800 mg
  Maximum tolerated dose (MTD): not reached
[2]; orally once-daily on days 1-5 every 14 days
  Recommended phase II dose (RP2D): 600 mg
